Measured values reported in ChEMBL document CHEMBL1275401, “2'-Deoxy-2'-spirocyclopropylcytidine revisited: a new and selective inhibitor of the hepatitis C virus NS5B polymerase” (J Med Chem, 2010).

Experiments:
[1] = test system: Hepatitis C virus; test: Antiviral activity against Hepatitis C virus subtype 1b with adaptive mutations of E1202G, T1280I, K1846T […] infected in human HuH7 cells assessed as inhibition of viral replication after 3 days by luciferase assay; type: functional, organism-based, Hepacivirus hominis; conditions: genotype 1b, Huh-7, 72 h
Procedure, shortened: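 Huh7-Rep cells carrying the genotype 1b subgenomic luciferase reporter replicon (clone ET; adaptive mutations E1202G, T1280I, K1846T). 2500 cells per well were exposed to a nine-point 1/4 serial dilution of compound. Replication was read out as luciferase activity, and EC50 was derived from it. Values are averages of at least four repeats.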

[2] = Cytotoxicity against human HuH7 cells expressing CMV-Luc after 3 days by luciferase assay; type: cell-based, Huh-7
Procedure, shortened: (§1)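 Huh7 cells stably carrying luciferase under the CMV constitutive promoter, or MT4 cells with luciferase under the HIV LTR promoter, were cultured with or without compound dilutions for 3 days at 37 °C in humidified 5% CO₂. Luciferase activity served as the measure of proliferation, giving the CC₅₀ as 50% inhibition of growth. Values are averages of at least four repeats.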

[3] = Cytotoxicity against human MT4 cells expressing LTR-Luc after 3 days by luciferase assay; type: cell-based; procedure, shortened: as §1
[4] = Cmax in Sprague-Dawley rat at 15 mg/kg, po; type: ADME, organism-based; set-up: dose 15 mg/kg, route oral; conditions: in vivo
Procedure, shortened: (§2)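 Male Sprague-Dawley rats, three per dose, received a single oral solution in 20% hydroxypropyl-β-cyclodextrin. EDTA blood was collected at 0.5, 1, 2, 4, 7 and 24 h, kept on ice protected from light, and spun at 4 °C within 1 h; plasma was stored at −20 °C. Parent nucleoside was quantified by LC-MS after acetonitrile precipitation (standard curve 5-2000 ng/mL). Noncompartmental analysis.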

[5] = Tmax in Sprague-Dawley rat at 15 mg/kg, po; type: ADME, organism-based; set-up: dose 15 mg/kg, route oral; conditions: in vivo; procedure, shortened: as §2
[6] = AUC (0 to 7 hrs) in Sprague-Dawley rat at 15 mg/kg, po; type: ADME, organism-based; set-up: time < 7 hr, dose 15 mg/kg, route oral; conditions: plasma; procedure, shortened: as §2
[7] = Cmax in Sprague-Dawley rat at 90 mg/kg, po; type: ADME, organism-based; set-up: dose 90 mg/kg, route oral; conditions: in vivo; procedure, shortened: as §2
[8] = Tmax in Sprague-Dawley rat at 90 mg/kg, po; type: ADME, organism-based; set-up: dose 90 mg/kg, route oral; conditions: in vivo; procedure, shortened: as §2
[9] = AUC (0 to 24 hrs) in Sprague-Dawley rat at 90 mg/kg, po; type: ADME, organism-based; set-up: time < 24 hr, dose 90 mg/kg, route oral; conditions: plasma; procedure, shortened: as §2
[10] = Cmax in Beagle dog at 15 mg/kg, po; type: ADME, organism-based, Canis lupus familiaris; set-up: dose 15 mg/kg, route oral; conditions: in vivo
Procedure, shortened: (§3)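 Single oral dose given as a solution in 20% hydroxypropyl-β-cyclodextrin to Beagle dogs, three per dose. Blood was taken on EDTA at 0.5, 1, 2, 4, 6, 8, 24 and 48 h, kept on ice away from light, and centrifuged at 4 °C within 1 h; plasma was stored at −20 °C. Analyte was protein-precipitated with acetonitrile and measured by LC-MS (LOQ ≥5.00 ng/mL). Noncompartmental parameters.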

[11] = Tmax in Beagle dog at 15 mg/kg, po; type: ADME, organism-based, Canis lupus familiaris; set-up: dose 15 mg/kg, route oral; conditions: in vivo; procedure, shortened: as §3
[12] = AUC (0 to 24 hrs) in Beagle dog at 15 mg/kg, po; type: ADME, organism-based, Canis lupus familiaris; set-up: time < 24 hr, dose 15 mg/kg, route oral; conditions: plasma; procedure, shortened: as §3
[13] = Cmax in Beagle dog at 75 mg/kg, po; type: ADME, organism-based, Canis lupus familiaris; set-up: dose 75 mg/kg, route oral; conditions: in vivo; procedure, shortened: as §3
[14] = Tmax in Beagle dog at 75 mg/kg, po; type: ADME, organism-based, Canis lupus familiaris; set-up: dose 75 mg/kg, route oral; conditions: in vivo; procedure, shortened: as §3
[15] = AUC (0 to 24 hrs) in Beagle dog at 75 mg/kg, po; type: ADME, organism-based, Canis lupus familiaris; set-up: time < 24 hr, dose 75 mg/kg, route oral; conditions: plasma; procedure, shortened: as §3
[16] = Cmax in Sprague-Dawley rat at 10 mg/kg, po; type: ADME, organism-based; set-up: dose 10 mg/kg, route oral; conditions: in vivo; procedure, shortened: as §2
[17] = Tmax in Sprague-Dawley rat at 10 mg/kg, po; type: ADME, organism-based; set-up: dose 10 mg/kg, route oral; conditions: in vivo; procedure, shortened: as §2
[18] = AUC (0 to 7 hrs) in Sprague-Dawley rat at 10 mg/kg, po; type: ADME, organism-based; set-up: time < 7 hr, dose 10 mg/kg, route oral; conditions: plasma; procedure, shortened: as §2
[19] = Cmax in Sprague-Dawley rat at 60 mg/kg, po; type: ADME, organism-based; set-up: dose 60 mg/kg, route oral; conditions: in vivo; procedure, shortened: as §2
[20] = Tmax in Sprague-Dawley rat at 60 mg/kg, po; type: ADME, organism-based; set-up: dose 60 mg/kg, route oral; conditions: in vivo; procedure, shortened: as §2
[21] = AUC (0 to 7 hrs) in Sprague-Dawley rat at 60 mg/kg, po; type: ADME, organism-based; set-up: time < 7 hr, dose 60 mg/kg, route oral; conditions: plasma; procedure, shortened: as §2

Compound	EC50 [1]	CC50 at 72 h [2]	CC50 at 72 h [3]	Cmax [16]	Tmax [17]	AUC(0-t) at 7 h [18]	other results
C[C@@]1(F)[C@H](O)[C@@H](CO)O[C@H]1n1ccc(N)nc1=O	1.9 µM	> 98.4 µM	> 98.4 µM	–	–	–	–
[N-]=[N+]=N[C@]1(CO)O[C@@H](n2ccc(N)nc2=O)[C@H](O)[C@@H]1O [4'-AZIDOCYTIDINE]	4.3 µM	> 98.4 µM	> 98.4 µM	–	–	–	–
CC(C)C(=O)OC[C@H]1O[C@@H](n2ccc(N)nc2=O)C2(CC2)[C@@H]1OC(=O)C(C)C	20.3 µM	> 98.4 µM	> 98.4 µM	–	–	–	Cmax [4]: 2390 ng/mL; Tmax [5]: 0.8 h; AUC(0-t) at 7 h [6]: 7220 ng·h/mL; Cmax [7]: 11400 ng/mL; Tmax [8]: 0.7 h; AUC(0-t) at 24 h [9]: 40000 ng·h/mL; Cmax [10]: 6300 ng/mL; Tmax [11]: 1.5 h; AUC(0-t) at 24 h [12]: 37000 ng·h/mL; Cmax [13]: 42800 ng/mL; Tmax [14]: 1.3 h; AUC(0-t) at 24 h [15]: 204000 ng·h/mL
Nc1ccn([C@@H]2O[C@H](CO)[C@@H](O)C23CC3)c(=O)n1	7.3 µM	> 98.4 µM	> 98.4 µM	85 ng/mL	1 h	248 ng·h/mL	Cmax [19]: 527 ng/mL; Tmax [20]: 1.3 h; AUC(0-t) at 7 h [21]: 1640 ng·h/mL
C[C@@]1(O)[C@H](O)[C@@H](CO)O[C@H]1n1ccc(N)nc1=O	4.6 µM	> 98.4 µM	> 98.4 µM	–	–	–	–
CC(C)C(=O)O[C@@H]1[C@@H](CO)O[C@@H](n2ccc(N)nc2=O)C12CC2	42.8 µM	> 98.4 µM	> 98.4 µM	184 ng/mL	0.7 h	2620 ng·h/mL	–
